Reference: BindingDB's records for doi:10.1021/jm020820h (2002)

Legend:
[1] = Effective concentration required to inhibit HIV-1 induced cytopathicity in CEM cell culture by 50%.
[2] = Effective concentration required to inhibit HIV-1 induced cytopathicity in MT-4 cell culture by 50%.
[3] = target: T1, Reverse transcriptase/RNaseH (Human immunodeficiency virus 1, UniProt Q72547); assay: Effective concentration required to inhibit HIV-1 induced cytopathicity in MT-4 cell culture by 50%.
Procedure, shortened: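 MT-4 cells at 3 × 10⁵/mL infected with HIV-1 or HIV-2 at ~100 CCID₅₀ per mL, mixed 1:1 with compound dilutions. Cytopathicity read by trypan blue dye exclusion after 5 days. EC₅₀ is the concentration giving 50% protection against the virus-induced loss of cell viability.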

[4] = target: T1, Reverse transcriptase/RNaseH; assay: Effective concentration required to inhibit HIV-1 induced cytopathicity in CEM cell culture by 50%.
Procedure, shortened: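 CEM cells at 4 × 10⁵/mL infected with HIV-1 or HIV-2 at ~100 CCID₅₀ per mL, mixed 1:1 with compound dilutions. Giant cell formation scored microscopically after 4 days. EC₅₀ is the concentration inhibiting virus-induced cytopathicity by 50%.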

Row | SMILES | EC50 [1] [nM] | EC50 [2] [nM] | EC50 [3] [nM] | EC50 [4] [nM]
1 | Cc1cn(C2OC(CO[Si](C)(C)C(C)(C)C)C3(OS(=O)(=O)C=C3N)C2O[Si](C)(C)C(C)(C)C)c(=O)n(C)c1=O (configuration not stated) | 40 |  |  | 
2 | Cc1cn(C2OC(CO[Si](C)(C)C(C)(C)C)C3(OS(=O)(=O)C(Br)=C3N)C2O[Si](C)(C)C(C)(C)C)c(=O)[nH]c1=O (configuration not stated) | 850 | 930 |  | 
3 | CC=C1C(=N)C2(OS1(=O)=O)C(CO[Si](C)(C)C(C)(C)C)OC(n1cc(C)c(=O)[nH]c1=O)C2O[Si](C)(C)C(C)(C)C (configuration not stated) |  |  | 3200 | 4000
4 | CC=C1C(=N)C2(OS1(=O)=O)C(CO)OC(n1cc(C)c(=O)[nH]c1=O)C2O[Si](C)(C)C(C)(C)C (configuration not stated) |  |  | 23000 | 15000
5 | COC(=O)CC=C1C(=N)C2(OS1(=O)=O)C(CO[Si](C)(C)C(C)(C)C)OC(n1cc(C)c(=O)[nH]c1=O)C2O[Si](C)(C)C(C)(C)C (configuration not stated) |  |  | 3700 | 3000
6 | Cc1cn(C2OC(CO[Si](C)(C)C(C)(C)C)C3(OS(=O)(=O)C(=CCCO)C3=N)C2O[Si](C)(C)C(C)(C)C)c(=O)n(C)c1=O (configuration not stated) |  |  | 5900 | 2800
7 | CC1=C(N)C2(OS1(=O)=O)C(CO[Si](C)(C)C(C)(C)C)OC(n1cc(C)c(=O)n(C)c1=O)C2O[Si](C)(C)C(C)(C)C (configuration not stated) | 2200 | 250 |  | 
8 | Cc1cn(C2OC(CO[Si](C)(C)C(C)(C)C)C3(OS(=O)(=O)C(c4ccsc4)=C3N)C2O[Si](C)(C)C(C)(C)C)c(=O)n(C)c1=O (configuration not stated) |  | 2300 |  | 
9 | Cc1cn(C2OC(CO[Si](C)(C)C(C)(C)C)C3(OS(=O)(=O)C(I)=C3N)C2O[Si](C)(C)C(C)(C)C)c(=O)n(C)c1=O (configuration not stated) |  | 110 |  | 
10 | Cc1cn(C2OC(CO[Si](C)(C)C(C)(C)C)C3(OS(=O)(=O)C(c4ccccc4)=C3N)C2O[Si](C)(C)C(C)(C)C)c(=O)n(C)c1=O (configuration not stated) |  | 1700 |  | 
11 | CCOC(=O)CC=C1C(=N)C2(OS1(=O)=O)C(CO[Si](C)(C)C(C)(C)C)OC(n1cc(C)c(=O)[nH]c1=O)C2O[Si](C)(C)C(C)(C)C (configuration not stated) |  |  | 10000 | 3500
12 | Cc1cn(C2OC(CO[Si](C)(C)C(C)(C)C)C3(OS(=O)(=O)C(c4ccccc4)=C3N)C2O[Si](C)(C)C(C)(C)C)c(=O)[nH]c1=O (configuration not stated) | 2500 | 6700 |  | 
13 | COC(=O)CC=C1C(=N)C2(OS1(=O)=O)C(CO[Si](C)(C)C(C)(C)C)OC(n1cc(C)c(=O)n(C)c1=O)C2O[Si](C)(C)C(C)(C)C (configuration not stated) |  |  | 2900 | 980
14 | CNC1=C(C)S(=O)(=O)OC12C(CO[Si](C)(C)C(C)(C)C)OC(n1cc(C)c(=O)n(C)c1=O)C2O[Si](C)(C)C(C)(C)C (configuration not stated) | > 100000 | > 250000 |  | 
15 | Cc1cn([C@@H]2O[C@H](CO[Si](C)(C)C(C)(C)C)[C@@]3(OS(=O)(=O)C(=CCCO)C3=N)[C@H]2O[Si](C)(C)C(C)(C)C)c(=O)[nH]c1=O [1-[(5R,6R,8R,9R)-4-amino-9-(tert-butyl-dimethyl-silanyloxy)-6-(tert-butyl-dimethyl-silanyloxymethyl)-3-(3-hydroxy-propenyl)-2,2-dioxo-1,7-dioxa-2lambda*6*-thia-spiro[4.4]non-3-en-8-yl]-5-methyl-1H-pyrimidine-2,4-dione] |  |  | 6600 | 
16 | Cc1cn([C@@H]2O[C@H](CO[Si](C)(C)C(C)(C)C)[C@@]3(OS(=O)(=O)C(I)=C3N)[C@H]2O[Si](C)(C)C(C)(C)C)c(=O)[nH]c1=O [1-[(5R,6R,8R,9R)-4-amino-9-(tert-butyl-dimethyl-silanyloxy)-6-(tert-butyl-dimethyl-silanyloxymethyl)-3-iodo-2,2-dioxo-1,7-dioxa-2lambda*6*-thia-spiro[4.4]non-3-en-8-yl]-5-methyl-1H-pyrimidine-2,4-dione] | 60 | 120 |  | 
